{"source": "ChEMBL document CHEMBL5303300", "about": "“EUbOPEN Chemogenomics Library - Multiplex” (2023)", "key": {"Fibroblast": {"test_system": "Fibroblast", "experiment": "Multiplex assay against human fibroblast", "assay_type": "toxicity, cell-based", "conditions": "number of replicates 2", "outline": "(§1)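 Live cells were stained at seeding with Hoechst33342, BioTracker Green Microtubule Cytoskeleton Dye, MitoTracker Red and Annexin V Alexa Fluor 680. Following compound addition, they were imaged on a CQ1 microscope at 37°C and 5% CO2 and gated by CellPathfinder machine learning into Hoechst high-intensity objects or normal cells, with normal cells split into healthy, pyknosed or fragmented nuclei and pyknosed cells into mitotic or apoptotic. Tubulin, mitochondrial-mass and membrane-permeability phenotypes are per cents of healthy-nucleus cells.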"}, "U2OS": {"test_system": "U2OS", "experiment": "Multiplex assay against U2OS", "assay_type": "toxicity, cell-based", "conditions": "human, number of replicates 2", "outline": "as §1"}, "[1]": {"conditions": "24 h, 1 µM, compound concentration 1 uM"}, "[2]": {"conditions": "24 h, 10 µM, compound concentration 10 uM"}, "[3]": {"conditions": "48 h, 1 µM, compound concentration 1 uM"}, "[4]": {"conditions": "48 h, 10 µM, compound concentration 10 uM"}, "[5]": {"conditions": "12 h, 1 µM, compound concentration 1 uM"}, "[6]": {"conditions": "12 h, 10 µM, compound concentration 10 uM"}}, "note": "“And” between values parts separate entries of the source, which are not always exact repeats. Identical values can stand only once.", "data": [{"compound": "Cc1onc(-c2ccccc2Cl)c1C(=O)N(C)c1ccc(Cl)cc1", "values": [{"measurement": "Population Hoechst High Intensity Objects (%)", "setting": "Fibroblast; [1]", "result": 0, "unit": "%"}, {"measurement": "Population Membrane Permeable-Phenotype (%)", "setting": "Fibroblast; [1]", "result": "7% and 6%"}, {"measurement": "Population Mitochondria Different-Phenotype (%)", "setting": "Fibroblast; [1]", "result": 0, "unit": "%"}, {"measurement": "Population Mitotic Cells (%)", "setting": "Fibroblast; [1]", "result": "55% and 68%"}, {"measurement": "Population Normal (%)", "setting": "Fibroblast; [1]", "result": 100, "unit": "%"}, {"measurement": "Population Pyknosed Nuclei (%)", "setting": "Fibroblast; [1]", "result": "24% and 22%"}, {"measurement": "Population Tubulin-Different-Phenotype (%)", "setting": "Fibroblast; [1]", "result": "13% and 9%"}, {"measurement": "Total Cell Count", "setting": "Fibroblast; [1]", "result": "157 and 204"}, {"measurement": "Population Apoptotic (%)", "setting": "Fibroblast; [2]", "result": "56% and 57%"}, {"measurement": "Population Fragmented Nuclei (%)", "setting": "Fibroblast; [2]", "result": "5% and 8%"}, {"measurement": "Population Healthy Nuclei (%)", "setting": "Fibroblast; [2]", "result": "72% and 74%"}, {"measurement": "Population Hoechst High Intensity Objects (%)", "setting": "Fibroblast; [2]", "result": 0, "unit": "%"}, {"measurement": "Population Membrane Permeable-Phenotype (%)", "setting": "Fibroblast; [2]", "result": "5% and 8%"}, {"measurement": "Population Mitochondria Different-Phenotype (%)", "setting": "Fibroblast; [2]", "result": "4% and 0%"}, {"measurement": "Population Mitotic Cells (%)", "setting": "Fibroblast; [2]", "result": "43% and 42%"}, {"measurement": "Population Normal (%)", "setting": "Fibroblast; [2]", "result": "100% and 99%"}, {"measurement": "Population Pyknosed Nuclei (%)", "setting": "Fibroblast; [2]", "result": "22% and 17%"}, {"measurement": "Population Tubulin-Different-Phenotype (%)", "setting": "Fibroblast; [2]", "result": "15% and 11%"}, {"measurement": "Total Cell Count", "setting": "Fibroblast; [2]", "result": "166 and 203"}, {"measurement": "Population Apoptotic (%)", "setting": "Fibroblast; [3]", "result": "42% and 56%"}, {"measurement": "Population Fragmented Nuclei (%)", "setting": "Fibroblast; [3]", "result": "8% and 14%"}, {"measurement": "Population Healthy Nuclei (%)", "setting": "Fibroblast; [3]", "result": "72% and 68%"}, {"measurement": "Population Hoechst High Intensity Objects (%)", "setting": "Fibroblast; [3]", "result": 0, "unit": "%"}, {"measurement": "Population Membrane Permeable-Phenotype (%)", "setting": "Fibroblast; [3]", "result": "2% and 3%"}, {"measurement": "Population Mitochondria Different-Phenotype (%)", "setting": "Fibroblast; [3]", "result": 0, "unit": "%"}, {"measurement": "Population Mitotic Cells (%)", "setting": "Fibroblast; [3]", "result": "57% and 43%"}, {"measurement": "Population Normal (%)", "setting": "Fibroblast; [3]", "result": 100, "unit": "%"}, {"measurement": "Population Pyknosed Nuclei (%)", "setting": "Fibroblast; [3]", "result": "18% and 17%"}, {"measurement": "Population Tubulin-Different-Phenotype (%)", "setting": "Fibroblast; [3]", "result": "9% and 4%"}, {"measurement": "Total Cell Count", "setting": "Fibroblast; [3]", "result": "148 and 214"}, {"measurement": "Population Apoptotic (%)", "setting": "Fibroblast; [4]", "result": "65% and 54%"}, {"measurement": "Population Healthy Nuclei (%)", "setting": "Fibroblast; [4]", "result": "77% and 74%"}, {"measurement": "Population Hoechst High Intensity Objects (%)", "setting": "Fibroblast; [4]", "result": 0, "unit": "%"}, {"measurement": "Population Membrane Permeable-Phenotype (%)", "setting": "Fibroblast; [4]", "result": "7% and 4%"}, {"measurement": "Population Mitochondria Different-Phenotype (%)", "setting": "Fibroblast; [4]", "result": "1% and 0%"}, {"measurement": "Population Mitotic Cells (%)", "setting": "Fibroblast; [4]", "result": "34% and 45%"}, {"measurement": "Population Normal (%)", "setting": "Fibroblast; [4]", "result": 100, "unit": "%"}, {"measurement": "Population Pyknosed Nuclei (%)", "setting": "Fibroblast; [4]", "result": "18% and 9%"}, {"measurement": "Population Tubulin-Different-Phenotype (%)", "setting": "Fibroblast; [4]", "result": "11% and 8%"}, {"measurement": "Total Cell Count", "setting": "Fibroblast; [4]", "result": "157 and 221"}, {"measurement": "Population Apoptotic (%)", "setting": "U2OS; [5]", "result": "60% and 64%"}, {"measurement": "Population Healthy Nuclei (%)", "setting": "U2OS; [5]", "result": "57% and 80%"}, {"measurement": "Population Hoechst High Intensity Objects (%)", "setting": "U2OS; [5]", "result": 0, "unit": "%"}, {"measurement": "Population Mitochondria Different-Phenotype (%)", "setting": "U2OS; [5]", "result": "20% and 0%"}, {"measurement": "Population Mitotic Cells (%)", "setting": "U2OS; [5]", "result": "40% and 35%"}, {"measurement": "Population Normal (%)", "setting": "U2OS; [5]", "result": 100, "unit": "%"}, {"measurement": "Population Pyknosed Nuclei (%)", "setting": "U2OS; [5]", "result": "14% and 17%"}, {"measurement": "Population Tubulin-Different-Phenotype (%)", "setting": "U2OS; [5]", "result": "65% and 85%"}, {"measurement": "Population Apoptotic (%)", "setting": "U2OS; [6]", "result": "33% and 73%"}, {"measurement": "Population Healthy Nuclei (%)", "setting": "U2OS; [6]", "result": "52% and 83%"}, {"measurement": "Population Hoechst High Intensity Objects (%)", "setting": "U2OS; [6]", "result": 0, "unit": "%"}, {"measurement": "Population Membrane Permeable-Phenotype (%)", "setting": "U2OS; [6]", "result": "0% and 4%"}, {"measurement": "Population Mitochondria Different-Phenotype (%)", "setting": "U2OS; [6]", "result": 0, "unit": "%"}, {"measurement": "Population Mitotic Cells (%)", "setting": "U2OS; [6]", "result": "66% and 26%"}, {"measurement": "Population Normal (%)", "setting": "U2OS; [6]", "result": 100, "unit": "%"}, {"measurement": "Population Pyknosed Nuclei (%)", "setting": "U2OS; [6]", "result": "13% and 12%"}, {"measurement": "Population Tubulin-Different-Phenotype (%)", "setting": "U2OS; [6]", "result": "88% and 70%"}, {"measurement": "Population Apoptotic (%)", "setting": "U2OS; [1]", "result": "50% and 45%"}, {"measurement": "Population Healthy Nuclei (%)", "setting": "U2OS; [1]", "result": "72% and 85%"}, {"measurement": "Population Hoechst High Intensity Objects (%)", "setting": "U2OS; [1]", "result": 0, "unit": "%"}, {"measurement": "Population Mitochondria Different-Phenotype (%)", "setting": "U2OS; [1]", "result": "13% and 0%"}, {"measurement": "Population Mitotic Cells (%)", "setting": "U2OS; [1]", "result": "50% and 54%"}, {"measurement": "Population Normal (%)", "setting": "U2OS; [1]", "result": "100% and 99%"}, {"measurement": "Population Pyknosed Nuclei (%)", "setting": "U2OS; [1]", "result": "10% and 12%"}, {"measurement": "Population Tubulin-Different-Phenotype (%)", "setting": "U2OS; [1]", "result": "68% and 86%"}, {"measurement": "Population Apoptotic (%)", "setting": "U2OS; [2]", "result": "22% and 41%"}, {"measurement": "Population Healthy Nuclei (%)", "setting": "U2OS; [2]", "result": "67% and 85%"}, {"measurement": "Population Hoechst High Intensity Objects (%)", "setting": "U2OS; [2]", "result": 0, "unit": "%"}, {"measurement": "Population Membrane Permeable-Phenotype (%)", "setting": "U2OS; [2]", "result": 3, "unit": "%"}, {"measurement": "Population Mitochondria Different-Phenotype (%)", "setting": "U2OS; [2]", "result": 1, "unit": "%"}, {"measurement": "Population Mitotic Cells (%)", "setting": "U2OS; [2]", "result": "77% and 58%"}, {"measurement": "Population Normal (%)", "setting": "U2OS; [2]", "result": 100, "unit": "%"}, {"measurement": "Population Pyknosed Nuclei (%)", "setting": "U2OS; [2]", "result": "9% and 10%"}, {"measurement": "Population Tubulin-Different-Phenotype (%)", "setting": "U2OS; [2]", "result": "77% and 73%"}, {"measurement": "Population Apoptotic (%)", "setting": "U2OS; [3]", "result": "60% and 56%"}, {"measurement": "Population Healthy Nuclei (%)", "setting": "U2OS; [3]", "result": "75% and 91%"}, {"measurement": "Population Hoechst High Intensity Objects (%)", "setting": "U2OS; [3]", "result": 0, "unit": "%"}, {"measurement": "Population Membrane Permeable-Phenotype (%)", "setting": "U2OS; [3]", "result": "8% and 2%"}, {"measurement": "Population Mitochondria Different-Phenotype (%)", "setting": "U2OS; [3]", "result": "3% and 0%"}, {"measurement": "Population Mitotic Cells (%)", "setting": "U2OS; [3]", "result": "40% and 43%"}, {"measurement": "Population Normal (%)", "setting": "U2OS; [3]", "result": "100% and 99%"}, {"measurement": "Population Pyknosed Nuclei (%)", "setting": "U2OS; [3]", "result": 6, "unit": "%"}, {"measurement": "Population Tubulin-Different-Phenotype (%)", "setting": "U2OS; [3]", "result": "74% and 88%"}, {"measurement": "Population Apoptotic (%)", "setting": "U2OS; [4]", "result": "30% and 56%"}, {"measurement": "Population Healthy Nuclei (%)", "setting": "U2OS; [4]", "result": "76% and 89%"}, {"measurement": "Population Hoechst High Intensity Objects (%)", "setting": "U2OS; [4]", "result": 0, "unit": "%"}, {"measurement": "Population Membrane Permeable-Phenotype (%)", "setting": "U2OS; [4]", "result": "0% and 1%"}, {"measurement": "Population Mitochondria Different-Phenotype (%)", "setting": "U2OS; [4]", "result": "0% and 2%"}, {"measurement": "Population Mitotic Cells (%)", "setting": "U2OS; [4]", "result": "70% and 43%"}, {"measurement": "Population Normal (%)", "setting": "U2OS; [4]", "result": 100, "unit": "%"}, {"measurement": "Population Pyknosed Nuclei (%)", "setting": "U2OS; [4]", "result": "7% and 9%"}, {"measurement": "Population Tubulin-Different-Phenotype (%)", "setting": "U2OS; [4]", "result": "88% and 82%"}]}]}
